# High-throughput results as filed in PubChem BioAssay.
# TNAP inh noacc: blocks human TNAP activity with no phosphate acceptor present; P05186; purified TNAP, CDP-star luminescence, 30 min; inhibition, % at 20 µM; 0.26% of 200,000 active;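 active means tissue-nonspecific alkaline phosphatase inhibition above about 50% at 20 µM in the single-dose screen, limit read from the data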;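 further: 0% = DMSO negative control and 100% = EDTA positive control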
# Target sequence (P05186 whole entry, looked up): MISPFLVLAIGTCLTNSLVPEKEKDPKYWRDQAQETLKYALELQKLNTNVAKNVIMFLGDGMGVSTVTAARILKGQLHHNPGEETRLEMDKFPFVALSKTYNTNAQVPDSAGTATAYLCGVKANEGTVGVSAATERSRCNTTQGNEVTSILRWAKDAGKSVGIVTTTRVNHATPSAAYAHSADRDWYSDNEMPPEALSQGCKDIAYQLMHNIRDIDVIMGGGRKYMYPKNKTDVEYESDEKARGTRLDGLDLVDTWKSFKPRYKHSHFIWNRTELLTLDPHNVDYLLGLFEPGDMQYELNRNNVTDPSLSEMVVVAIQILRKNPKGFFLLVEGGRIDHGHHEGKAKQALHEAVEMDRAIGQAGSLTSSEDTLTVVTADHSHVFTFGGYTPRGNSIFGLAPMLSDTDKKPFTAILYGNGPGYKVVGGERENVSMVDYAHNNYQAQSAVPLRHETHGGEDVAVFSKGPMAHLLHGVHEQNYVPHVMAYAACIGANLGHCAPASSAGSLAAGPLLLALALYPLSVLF
# Lmaj promast: reduces viability of Leishmania major promastigotes; resazurin fluorescence viability; inhibition, % at 10 µM; 9% of 200,000 active; in the data active means inhibition above about 50%;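 further: promastigotes grown with compound for 44 hours at 28 °C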
# TNAP inh hi DEA: blocks human TNAP under high phosphate acceptor concentration. inhibition, % at 20 µM. P05186. 0.03% of 200,000 active. purified TNAP, CDP-star luminescence, 1 M DEA;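 active means over 50% inhibition of tissue-nonspecific alkaline phosphatase at 20 µM in the single-dose screen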;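 further: plate controls were DMSO wells for no effect and EDTA-quenched wells as full inhibition for full effect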
# PTEN del growth: suppresses growth of cells with PTEN deletion; viability, % at 10 µM; 1.2% of 140,000 active; HCT116 PTEN-null viability, CellTiter-Glo, 60 h; active compounds read low; AID 827;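 active means viability at or below a set limit, 4 SD under the median of all tested compounds, cut at about 3.7% in these data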;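 further: PTEN knockout HCT116 line with beta catenin targeted HCT116 as companion control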
# TNAP act hi DEA: TNAP (human) activation, high acceptor | 200,000 tested, under 10 active | AID 1136 | activation factor at 20 µM | purified TNAP, CDP-star luminescence, 1 M DEA, 30 min; active compounds read high; 0 = EDTA background, 1 = DMSO-only activity;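 active means activation factor at least 2 at 20 µM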
#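 Test system – human TNAP · Doses – 20 µM single point · Incubation – 30 min, room temperature · Signal – luminescent substrate turnover signal · Read-out basis – activation factor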
# HCT116 bCat-KO: beta-catenin-lacking colon tumor cell growth suppression | HCT116 beta-catenin knockout viability, CellTiter-Glo, 60 h; active compounds read low | viability, % at 10 µM | 1.5% of 140,000 active;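 active means viability at or under a set limit, the compound median less 4 SD, cut at about 6% in these data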;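 further: 0% = Hyamine 1622 control at 20 µM and 100% = untreated cell control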
# * = called active by the depositor; x = not tested or not shown. Sampled rows, rich in hits. Any-hit rate of the full collection: about 9.6%.
SMILES,TNAP inh noacc,Lmaj promast,TNAP inh hi DEA,PTEN del growth,TNAP act hi DEA,HCT116 bCat-KO
O=C(Nc1ncc(S(=O)(=O)c2ccc([N+](=O)[O-])cc2)s1)c1cccc2ccccc12,1,100*,-2,40,1,43
CCOc1ccc(NCc2nc3ccccc3n2CCOc2ccccc2)cc1,-4,72*,2,69,1,65
O=[N+]([O-])c1ccc(/C=N/N2CCN(c3ccncc3S(=O)(=O)N3CCCCC3)CC2)cc1,-6,99*,-2,85,1,73
CCc1ccc(NC(=O)CCc2nc3ccccc3[nH]2)cc1,-11,-6,1,x,1,x
CCOC(=O)c1c(C)n(-c2ccc(C)cc2)c2ccc(OCC(O)CNCCCO)cc12 (stereo not given),-9,80*,-4,x,1,x
Cc1c(NS(=O)(=O)c2ccc(C(=O)NCc3ccccc3)cc2)c(=O)n(-c2ccccc2)n1C,-6,1,0,x,1,x
Cc1ccccc1N1CCN(C(=S)c2ccccc2)CC1,-2,57*,-2,75,1,77
CCN1C(=O)c2cccc3c(NC(=O)c4ccc(OC)c(OC)c4)ccc1c23,-11,100*,-3,96,1,93
COc1ccc(/C=N/OCC(=O)NCC(C)C)c(OC)c1,-19,4,-7,x,1.1,x
COc1cccc(/C=N/NC(=O)C(=O)NCc2cccnc2)c1OC,-12,-6,-7,x,1.1,x
COc1ccc2nc(N3CCOCC3)cc(C)c2c1,-15,10,-10,109,1.1,102
Cc1ccccc1-n1nnnc1SCC(=O)N(C)C1CCS(=O)(=O)C1 (stereo not given),-5,-3,-1,x,1,x
CCN(CC)CCNC(=O)c1cccc(NC(=O)C(=O)c2ccccc2NC(C)=O)c1,-1,-3,-7,x,1.1,x
COc1ccc(S(=O)(=O)N2CCC(N3CCN(Cc4ccccc4)CC3)CC2)cc1,-10,87*,-4,x,1,x
Cc1cc([N+](=O)[O-])nn1CC(=O)c1ccccc1,-16,-6,-9,x,1.1,x
COc1ccc(C(=O)CCc2nc3ccccc3s2)cc1,-34,1,-2,102,1,101
COc1ccccc1OCCCCN1CCN(C(c2ccccc2)c2ccccc2)CC1,-6,93*,-8,37,1.1,53
CCS(=O)(=O)NCC(c1cccnc1)N1CCN(c2ccccc2OC)CC1 (stereo not given),-2,23,-3,97,1,91
CC(C)(C)C(=O)Nc1sc2c(c1C(=O)Nc1ccccn1)CCCC2,-10,16,-7,x,1.1,x
CCC(C)NS(=O)(=O)c1ccc(S(=O)(=O)N(CCc2ccc(OC)c(OC)c2)Cc2cccs2)cc1 (stereo not given),-36,55*,-1,46,1,48
Nc1nc2n(n1)C(c1cccc(Br)c1)CC(c1ccccc1)N2 (stereo not given),-18,78*,2,92,1,93
Cc1ccc(Nc2nc(N3CCOCC3)nc(N3CCOCC3)n2)cc1,1,7,-5,58,1.1,55
O=C(Cc1ccccc1Cl)Nc1cccnc1,-13,1,-4,x,1,x
Cc1ccc(N2C(=O)CC(NNc3nc4ccccc4s3)C2=O)cc1C (stereo not given),-14,56*,-3,91,1,100
O=C(NC(=S)Nc1cccc(CO)c1)c1ccc(-c2ccccc2)cc1,4,57*,2,106,1,102
SMILES,TNAP inh noacc,Lmaj promast,TNAP inh hi DEA,PTEN del growth,TNAP act hi DEA,HCT116 bCat-KO
Cc1cc(N2CCCC2)c(F)cc1/C=C\[N+](=O)[O-],10,52*,16,x,0.8,x
COc1cc2cc(/C=C/C(=O)c3ccco3)c(Cl)nc2cc1OC,-2,76*,1,8,1,18
CCCC(=O)NC(c1ccco1)c1c(O)ccc2ccccc12 (stereo not given),-18,57*,2,57,1,62
COc1ccc2oc(C(=O)OCC(=O)/C(C#N)=C(\C)N)c(C)c2c1,-16,-3,-2,x,1,x
O=C(O)c1ccc(N2C(=O)/C(=C/C=C/c3ccccc3)SC2=S)cc1,6,-2,-4,x,1,x
COc1nc(Nc2ccc([N+](=O)[O-])cc2)nc(NC2CCCCC2)n1,-4,89*,-3,x,1,x
C=CCn1c(NCc2ccc3c(c2)OCO3)nc2ccccc21,-12,98*,-3,80,1,85
O=C(CN1CCCCCC1)N1c2ccccc2Sc2ccccc21,-4,22,-4,x,1,x
